Test: Toxicity liver stage against HepG2, at 10uM
Type: cell-based
Set-up: test concentration 10 uM, cell line HepG2-A16-CD81EGFP
Conditions: human, HepG2-A16-CD81EGFP cells; read-out: INHIBITION
Outline: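 Uninfected HepG2-A16-CD81EGFP cells, 3 × 10^3 per well, 1536-well, plated on prespotted compound at 10 μM final, parasite-free screening media added to match infected plates; puromycin 10 μM positive, DMSO 0.5% negative; run in parallel with 48 h PbLuc assay at 37 °C, 5% CO2; viability by CellTiter-Glo luminescence, normalized to controls.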

Structure (SMILES)	cytotoxicity at 10 µM [%]
O=C(c1ccncc1)N1CCCn2nnc(Cn3cccn3)c2C1	6.01
CN(Cc1ccc(Cl)cc1)S(=O)(=O)N(C)Cc1cnn(C)c1	16.5
COc1cccc2c1OCC(NC(=O)NCCC(N)=O)C2 (centres undefined)	-1.38
Cc1cc(C)n(C2=NC(NCCCO)c3c(sc4c3CCCC4)N2)n1 (centres undefined)	14
Cc1cc(CN(C)C(=O)NC(C)Cc2ccc(O)cc2)no1 (centres undefined)	4.93
Cc1nc(CN2CCCC(NCCOc3ccccc3)C2)no1 (centres undefined)	-7.98
CN(Cc1noc2c1CCCC2)C(=O)Nc1cncc(F)c1	2.26
Cc1nc(N2CCCC2C(=O)NC(C)(C)CO)nc2ccccc12 (centres undefined)	0.215
CCN(C)C[C@@H]1CN(S(=O)(=O)c2ccc(OC)cc2)C[C@@H]1CO	14.8
CC1(C)CN(C(=O)CCc2nc(-c3ccncc3)no2)CCO1	-3.16
CCOC(=O)[C@@H]1[C@@H](c2ccccc2)CN2CCN(S(C)(=O)=O)C[C@H]12	0.227
Cc1nc(C2CCCN2C(=O)Cc2cccc(F)c2)nc(O)c1C (centres undefined)	-26.9
COc1ccccc1NC(=O)Cc1c(C)nc2c(c1C)c(=O)[nH]n2C	-1.68
Cc1nnc2n1CCN(C(C)c1nnc(-c3cccs3)o1)C2 (centres undefined)	-11.2
Cc1nn(CN(Cc2ccsc2)C2CC2)c(=O)c2noc(C)c12	-1.54
O=C(CC1CC1)N1CCCn2nnc(CNc3ncccn3)c2C1	-0.802
Cc1n[nH]cc1CNCC1(c2cccc(F)c2)CCOCC1	6.48
c1cc(CNCc2ccnc(N3CCOCC3)c2)c2c(c1)OCCO2	-4.66
CCc1noc(CN(Cc2ccc3c(c2)OCO3)C2CCCC2)n1	-0.315
CCC(CN1CCCC1)NC(=O)Cc1c(C)[nH]c2c(C)cc(C)cc12 (centres undefined)	14.6
Cc1ccc(CN2CCOC3(CCN(CC4CCOC4)CC3)C2)cc1 (centres undefined)	-117
N#Cc1cccc(CN2CCn3cc(CNC(=O)C4CCC4)nc3C2)c1	14

Structure (SMILES)	cytotoxicity at 10 µM [%]
CN1CCN(C(=O)C[C@@H]2COC[C@H]3CN(c4ccncn4)C[C@@H]23)CC1	-134
CN(C)c1cnn(Cc2nc3ccccc3n2C)c(=O)c1	10.9
CN(CC(=O)N1CCCC1c1noc(C2CC2)n1)C1CC1 (centres undefined)	9.62
CC(=O)N1CCN(CCCSCc2ccccc2)CC1	1.64
CN(Cc1ccc(Cl)s1)C(=O)c1cccc(OCC(N)=O)c1	-1.61
CC(C)SCc1cccc(NC(=O)NCCc2nnc[nH]2)c1	-46.1
CC(=O)N(C)Cc1ccccc1NCc1c(C)cccc1C	-4.54
COc1cc(C(=O)N(Cc2cnn(C)c2)C(C)C)ccc1OC(C)C	-6.02
Cc1ncsc1C(=O)NCCCN1CCCCCC1=O	-3.51
C=C(C)Cn1nnc(C2(NC(=O)c3ccccc3)CCCC2)n1	7.09
CCCn1cc(CN2CCC(c3[nH]ncc3S(C)(=O)=O)C2)cn1 (centres undefined)	4.27
CCOCC(O)CN1CCN(C(=O)Cc2ccccc2Cl)CC1 (centres undefined)	-1.19
Cc1cc(C(=O)NC2CCc3nc(C)cn3C2)[nH]n1 (centres undefined)	-5.15
COc1ccc2c(ccn2CCC(=O)NCCC(=O)O)c1	6.81
Cc1csc(Nc2cc(C3CCCCN3C)nc(C)n2)n1 (centres undefined)	4.73
Cc1cnc(CN(C)C2CCCN(c3cccnn3)C2)cn1 (centres undefined)	10.4
O=S(=O)(CCOc1ccc(F)cc1)Nc1cnn(CC(F)F)c1	-4.87
CCC(C(=O)NCC1=CCCN(C)C1)c1ccccc1 (centres undefined)	-2.65
c1ccc2c(c1)CCN(c1nc(N3CCOCC3)c3nn[nH]c3n1)C2	11.6
C[S+]([O-])c1cccc(NC(=O)N(CCC#N)Cc2ccccn2)c1 (centres undefined)	10.6
CSc1ncccc1C(=O)N1C[C@@H]2CC[C@H]1CN(C(C)=O)C2	4.99
COc1ccc(S(=O)(=O)N2CCC(O)(CN(C)C)C2)cc1 (centres undefined)	-3.36

Structure (SMILES)	cytotoxicity at 10 µM [%]
O=C(c1ccn(-c2cccc(Cl)c2)n1)N1CCN(CCO)CC1	-17.1
CCc1c(C(=O)N2CCN(C)[C@@H]3CS(=O)(=O)C[C@@H]32)[nH]c2ccccc12	-6.08
CC1CN(CC(=O)NCc2ccccc2)CCN1Cc1nccn1C (centres undefined)	-16.2
Cc1cc(CN(C)C(=O)Nc2cnc3c(c2)c(C)nn3C)no1	3.77
O=C(CN1CCN(CCO)CC1)NC(C1CC1)C1CC1	-6.56
COc1ccc(CN)c(OC(F)F)c1	-41.7
CCc1nc(C)c(C(=O)N2C[C@@H]3CC[C@H]2CN(S(=O)(=O)N(C)C)C3)s1	25
Cc1c(C(=O)NCC(C)C)nnn1-c1cccc2c1CCN(C(C)C)C2	-12.3
CC(C)C[C@H](N)COc1cccc(F)c1Oc1cccc(Cl)c1	86.1
CN(Cc1nc(C2CC2)no1)C1CCS(=O)(=O)C1 (centres undefined)	13.2
COCC[C@]1(O)CCN(c2ncc(Cl)cc2F)C[C@H]1C	12.8
OC1(CNCCCN2CCc3ccccc32)CCNC1 (centres undefined)	11.5
CCCn1c(C)c(CC(=O)N(C)CCOC)c2c1CC(C)(C)CC2=O	-16.6
CCc1noc(C2CCN(C(=O)CCn3nc(C)cc3C)CC2)n1	-9.52
COc1ccc2c(c1)C(=O)NC1(CC2)CCN(Cc2ccncc2)C1 (centres undefined)	3.44
CC(C)S(=O)(=O)N1CCC(c2cc3n(n2)[C@@H](C(F)(F)F)C[C@@H](C)N3)C1 (some centres undefined)	-1.96
O=C(c1ccccn1)N1C[C@H]2CC[C@@H](C1)N(C(=O)CCN1CCCC1)C2	3.92
Cc1nc(COCc2nc3c(o2)CN(C(=O)c2ccoc2)C3)cs1	-1.95
Cc1cccc(NC(=O)[C@@H]2CCCN2Cc2nnc(C(C)C)n2C)n1	5.81
CN(C)CCNCC1COCc2c(-c3ccnn3C)nnn2C1 (centres undefined)	-99.9
CCCOC1CCCN(c2ccnc(C(=O)NCc3ccco3)c2)C1 (centres undefined)	5.58
CC1CN(Cc2cccc(CN)c2)CCO1 (centres undefined)	-8.99

Structure (SMILES)	cytotoxicity at 10 µM [%]
NC(=O)c1ccn(COc2ccccc2Cl)n1	2.96
COc1ccc2c(C)nc(N3CCN([C@H]4CCCC[C@@H]4O)CC3)nc2c1	7.24
CC(C)CS(=O)(=O)CC(=O)NC(C)(C)c1cccc(F)c1	-1.12
Cc1noc(CC2CCN(C(=O)C(c3ccccc3C)N(C)C)CC2)n1 (centres undefined)	1.86
CCC(NS(=O)(=O)N1CCOCC1)c1ccccc1OC (centres undefined)	-45.1
Cc1nc(CN2CCCCC2CCc2ccc(O)cc2)co1 (centres undefined)	2.72
Nc1nc(CN2CCN(c3nccs3)CC2)cs1	4.79
Cc1occc1C(=O)N1C[C@@H]2CCCO[C@@H]2[C@H](NS(C)(=O)=O)C1	-95.3
N#Cc1ccc(C(=O)O)nc1C=Cc1cccc(Br)c1	5.09
NCCN1CCC(c2nnc(Cn3ccnc3)n2C2CC2)CC1	-3.07
Cc1ccc(N2C[C@H]3CCC[C@@]3(COc3cccnc3)C2)nn1	9.43
Cc1nc(CNCC2CNc3ccnn3C2)cs1 (centres undefined)	-8.71
Cc1cnc(C(=O)N2CC[C@@H]3CN(c4ncccn4)CCO[C@@H]3C2)cn1	-75.2
CCOCC1c2c(ncn2C)CCN1C(=O)c1cscn1 (centres undefined)	-98.2
CNC(=O)c1ccc(C2CN(c3cc(C)nc(N)n3)CCO2)nc1 (centres undefined)	2.02
CCCN(CC)Cc1ccc(C(=O)NCC2COCCO2)c(=O)[nH]1 (centres undefined)	4.78
COc1ccc(CNc2cccnc2-n2cccn2)cc1OC	7.25
CC(C)(C#N)c1ccccc1CN1CCC(N2CCCC2=O)CC1	2.35
CNS(=O)(=O)c1cc(C(=O)NC2COc3ccccc32)cc(C)c1C (centres undefined)	-1.51
CN1CC(c2ccccc2)CC2(CCN(CC(=O)N(C)C)CC2)C1 (centres undefined)	-12.5
Cc1noc(C)c1C(=O)N1CCC(c2[nH]ncc2S(C)(=O)=O)C1 (centres undefined)	-9.83
CN(Cc1nnc(-c2ccco2)o1)CC1CCCN1c1cccnn1 (centres undefined)	5.68

Structure (SMILES)	cytotoxicity at 10 µM [%]
O=C(N1CCCC1)N1C[C@H]2CC[C@@]3(N=C(c4ccccc4)NC3=O)[C@H]2C1	0.516
CC(c1ccccn1)N(C)Cc1cc2cc3c(cc2[nH]c1=O)OCO3 (centres undefined)	11.7
Cc1cnn(CC2CCCN2C(=O)CCc2c(C)noc2Cl)c1 (centres undefined)	-8.31
Cc1ccc(OCCN(C)C(=O)CCCC(N)=O)c(C)c1	1.47
CC(C)Cn1ncc(C(=O)NS(=O)(=O)C2CCCC2)c1C1CC1	-9.97
CCOc1ccccc1CSc1nnc(CC2CCS(=O)(=O)C2)n1C (centres undefined)	10.7
CCCN1C[C@@H]2CC[C@H]1CN(Cc1ccc(Cn3cccn3)cc1)C2	-4.87
O=C(CCc1nnc(-c2ccccc2)o1)N1CCN(CC2CC2)CC1	-13.7
CC(C)NC(=O)c1cnc(Sc2nccn2C)c(Cl)c1	-41.4
NS(=O)(=O)c1cccnc1Nc1cccc(Cl)c1Cl	-2.19
Cc1ccc(CN2C[C@@H](C(=O)Nc3cccnc3)C[C@H]3OCC[C@H]32)o1	3.82
NC(=O)N1CCCC(C(=O)NCCc2nc(Cc3ccccc3)no2)C1 (centres undefined)	8.5
Cc1cc(NC(=O)c2nn(C3CCS(=O)(=O)C3)c3c2CCCC3)no1 (centres undefined)	3.85
Cc1csc(CCNC(=O)N2CCC(NC(=O)OC(C)(C)C)CC2)n1	1.23
NC(=O)c1cnn2c1NCC(CNCCCOc1ccccc1F)C2 (centres undefined)	-5.56
COc1ccc2c(c1)OCC(Cc1cnc(N)c(C)c1)C2 (centres undefined)	-1.23
CN1CCN(CC2CC2)C(=O)c2cnc(N3CCCC3)nc21	5.08
Cn1cc([C@@H]2CN(S(=O)(=O)c3cccnc3)C[C@H]2N)c2ccncc21	-0.57
CC(NCCCn1ccnc1)c1ccc(N2CCOC2=O)cc1 (centres undefined)	-8.48
O=S(=O)(c1cccs1)N1Cc2nc(CN3CCCCC3)oc2C1	-121
CCN1CC(C(=O)NCCCc2nc(C)c(C)s2)CC1=O (centres undefined)	-7.03
